Results on 10 molecules are retold here after ChEMBL document CHEMBL1139460 (J Med Chem, 2005).

Data set [1] has as its target T1, GABA-A receptor; alpha-2/beta-3/gamma-2 (Homo sapiens) (UniProt P18507+P28472+P47869). The data set can be described thus: Efficacy at human recombinant GABAA alpha-2-beta-3-gamma-2 receptor expressed in Xenopus laevis oocytes by two electrode voltage clamp method relative to GABA. The class given is cell-based. Particulars: Oocyte. The method, boiled down:
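Human α2β3γ2 GABA-A receptors were transiently expressed in Xenopus oocytes and recorded by two-electrode voltage clamp. […] Efficacy is the percent modulation of the submaximal GABA EC20 ion current.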

In data set [2] the target is T2, GABA-A receptor; alpha-1/beta-3/gamma-2 (Homo sapiens) (UniProt P14867+P18507+P28472). The data set can be described thus: Efficacy at human recombinant GABAA alpha-1-beta-3-gamma-2 receptor expressed in L(tk-) cells by two electrode voltage clamp method relative to GABA. It counts as cell-based. The method, boiled down:
(§1)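 Receptors stably expressed in L(tk-) fibroblasts; percent modulation of the submaximal (EC20) GABA response, multiple drug concentrations assessed.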

The target of data set [3] is T3, GABA-A receptor; alpha-3/beta-3/gamma-2 (Homo sapiens) (UniProt P18507+P28472+P34903). Briefly: Efficacy at human recombinant GABAA alpha-3-beta-3-gamma-2 receptor expressed in L(tk-) cells by two electrode voltage clamp method relative to GABA. The class given is cell-based. The method, boiled down:
as §1

In data set [4] the target is T4, GABA-A receptor; alpha-3/beta-3/gamma-2 (Homo sapiens, UniProt P18507+P28472+P34903).
T4 sequence (P18507 whole entry): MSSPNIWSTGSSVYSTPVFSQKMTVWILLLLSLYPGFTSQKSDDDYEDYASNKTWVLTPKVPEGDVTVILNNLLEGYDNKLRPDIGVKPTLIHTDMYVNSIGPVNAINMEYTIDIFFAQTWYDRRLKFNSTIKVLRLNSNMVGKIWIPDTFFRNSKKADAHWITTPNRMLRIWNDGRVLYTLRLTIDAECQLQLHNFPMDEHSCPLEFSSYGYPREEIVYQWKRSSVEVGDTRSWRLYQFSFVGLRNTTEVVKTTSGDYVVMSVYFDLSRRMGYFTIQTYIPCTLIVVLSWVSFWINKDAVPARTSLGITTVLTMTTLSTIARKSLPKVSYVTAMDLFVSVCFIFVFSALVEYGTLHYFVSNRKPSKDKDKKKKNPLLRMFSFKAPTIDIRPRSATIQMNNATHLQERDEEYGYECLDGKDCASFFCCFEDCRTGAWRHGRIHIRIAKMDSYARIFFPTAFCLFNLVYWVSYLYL
T4 sequence (P28472 whole entry): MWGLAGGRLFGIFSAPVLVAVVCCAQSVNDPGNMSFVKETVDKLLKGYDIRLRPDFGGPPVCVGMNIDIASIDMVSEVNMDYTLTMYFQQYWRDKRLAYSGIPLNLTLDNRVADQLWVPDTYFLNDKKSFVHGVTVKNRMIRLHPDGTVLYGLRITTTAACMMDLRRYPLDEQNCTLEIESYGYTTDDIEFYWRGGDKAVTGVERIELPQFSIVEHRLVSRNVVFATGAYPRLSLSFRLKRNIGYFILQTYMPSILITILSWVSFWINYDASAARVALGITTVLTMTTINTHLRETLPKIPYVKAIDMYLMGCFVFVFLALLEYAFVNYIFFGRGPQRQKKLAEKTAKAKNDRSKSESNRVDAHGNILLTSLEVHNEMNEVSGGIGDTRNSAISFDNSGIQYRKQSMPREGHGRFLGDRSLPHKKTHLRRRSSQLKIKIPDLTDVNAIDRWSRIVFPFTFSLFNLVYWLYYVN
T4 sequence (P34903 whole entry): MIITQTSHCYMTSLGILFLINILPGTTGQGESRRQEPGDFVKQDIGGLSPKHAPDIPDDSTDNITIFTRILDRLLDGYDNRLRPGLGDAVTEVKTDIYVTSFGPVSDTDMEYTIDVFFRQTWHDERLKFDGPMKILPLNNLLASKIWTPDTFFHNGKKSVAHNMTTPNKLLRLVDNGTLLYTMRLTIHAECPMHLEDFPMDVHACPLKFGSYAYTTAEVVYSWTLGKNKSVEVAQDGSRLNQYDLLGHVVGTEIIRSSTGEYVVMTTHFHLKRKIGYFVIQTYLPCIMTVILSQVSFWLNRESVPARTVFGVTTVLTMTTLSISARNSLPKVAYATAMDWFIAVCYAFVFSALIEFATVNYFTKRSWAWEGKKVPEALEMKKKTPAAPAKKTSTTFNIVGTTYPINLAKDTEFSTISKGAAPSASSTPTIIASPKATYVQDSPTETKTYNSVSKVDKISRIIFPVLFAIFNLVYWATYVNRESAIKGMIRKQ
The data set can be described thus: Displacement of [3H]Ro 15-1788 from human recombinant GABAA alpha-3-beta-3-gamma-2 receptor expressed in L(tk-) cells. The class given is cell-based.

The target in data set [5] is T5, GABA-A receptor; alpha-1/beta-3/gamma-2 (Homo sapiens, UniProt P14867+P18507+P28472).
T5 sequence (P14867 whole entry): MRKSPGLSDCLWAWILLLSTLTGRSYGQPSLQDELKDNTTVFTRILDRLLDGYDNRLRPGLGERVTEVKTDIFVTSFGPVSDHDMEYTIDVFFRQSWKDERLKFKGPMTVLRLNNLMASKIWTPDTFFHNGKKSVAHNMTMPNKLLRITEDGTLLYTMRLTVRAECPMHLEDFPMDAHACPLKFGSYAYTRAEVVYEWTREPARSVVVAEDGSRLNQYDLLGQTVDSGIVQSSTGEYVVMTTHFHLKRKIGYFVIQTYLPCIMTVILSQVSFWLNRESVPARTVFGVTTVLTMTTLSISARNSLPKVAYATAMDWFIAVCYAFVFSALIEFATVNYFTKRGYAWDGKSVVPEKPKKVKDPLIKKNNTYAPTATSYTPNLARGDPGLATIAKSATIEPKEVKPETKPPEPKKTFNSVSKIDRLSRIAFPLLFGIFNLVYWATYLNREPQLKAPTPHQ
T5 sequence (P18507 whole entry): T4 sequence (P18507 whole entry)
T5 sequence (P28472 whole entry): T4 sequence (P28472 whole entry)
The data set can be described thus: Displacement of [3H]Ro 15-1788 from human recombinant GABAA alpha-1-beta-3-gamma-2 receptor expressed in L(tk-) cells. It counts as cell-based.

The target in data set [6] is T6, GABA-A receptor; alpha-2/beta-3/gamma-2 (Homo sapiens, UniProt P18507+P28472+P47869).
T6 sequence (P18507 whole entry): T4 sequence (P18507 whole entry)
T6 sequence (P28472 whole entry): T4 sequence (P28472 whole entry)
T6 sequence (P47869 whole entry): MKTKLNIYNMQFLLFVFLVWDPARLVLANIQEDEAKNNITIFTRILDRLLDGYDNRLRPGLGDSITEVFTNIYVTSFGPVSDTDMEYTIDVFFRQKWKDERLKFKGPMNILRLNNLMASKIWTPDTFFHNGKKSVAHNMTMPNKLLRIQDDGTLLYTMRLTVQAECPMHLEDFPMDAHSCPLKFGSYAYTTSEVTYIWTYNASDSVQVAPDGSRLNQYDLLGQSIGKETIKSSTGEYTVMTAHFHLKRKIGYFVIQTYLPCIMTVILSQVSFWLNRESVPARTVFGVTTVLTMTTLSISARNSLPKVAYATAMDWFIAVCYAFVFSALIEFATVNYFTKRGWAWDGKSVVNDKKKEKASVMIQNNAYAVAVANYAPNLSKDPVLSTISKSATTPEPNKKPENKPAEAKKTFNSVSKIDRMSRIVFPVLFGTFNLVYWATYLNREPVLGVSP
The data set can be described thus: Displacement of [3H]Ro 15-1788 from human recombinant GABAA alpha-2-beta-3-gamma-2 receptor expressed in L(tk-) cells. The class given is cell-based.

In data set [7] the target is T2, GABA-A receptor; alpha-1/beta-3/gamma-2 (Homo sapiens). The data set can be described thus: Efficacy at human recombinant GABAA alpha-1-beta-3-gamma-2 receptor expressed in Xenopus laevis oocytes by two electrode voltage clamp method relative to GABA. Particulars: Oocyte. The class given is cell-based.
Data set [8] has as its target T3, GABA-A receptor; alpha-3/beta-3/gamma-2 (Homo sapiens). Briefly: Efficacy at human recombinant GABAA alpha-3-beta-3-gamma-2 receptor expressed in Xenopus laevis oocytes by two electrode voltage clamp method relative to GABA. It counts as cell-based. As to conditions: Oocyte.
Data set [9] has as its system Rattus norvegicus. Briefly: Receptor occupancy at GABAA receptor in rat at 3 mg/kg, po. It counts as functional.
Data set [10] deals with Rattus norvegicus. Briefly: Receptor occupancy at GABAA receptor in rat at 1 mg/kg, po. It counts as functional.
The nature of data set [11]: Bioavailability in rat. It counts as ADME, organism-based. Particulars: in vivo.
The test system of data set [12] is Rattus norvegicus. The data set can be described thus: Anxiolytic effect in rat at 1 mg/kg, po by anxiolytic assay. The class given is functional, organism-based. More on the design: dose 1 mg/kg.
A short description of data set [13]: Half life in rat. The class given is ADME, organism-based. Particulars: in vivo.
In data set [14] the test system is Rattus norvegicus. The data set can be described thus: Sedative effect in orally dosed rat at by chain-pulling assay. The class given is functional, organism-based.
The next data set concerns Mus musculus. Briefly: Receptor occupancy in vivo by displacement of [3H]Ro 15-1788 binding from GABAA receptor in orally dosed Swiss Webster mouse. The class given is functional. As to conditions: po, read-out: ID50 (the source's name).
The nature of data set [15]: Bioavailability in dog. The class given is ADME, organism-based, Canis lupus familiaris. As to conditions: in vivo.
Data set [16] in a line: Half life in dog. The class given is ADME, organism-based, Canis lupus familiaris. Particulars: in vivo.
The subject of data set [17] is Rattus norvegicus. The data set can be described thus: Anxiolytic effect in rat at 3 mg/kg, po by anxiety assay. It counts as functional, organism-based. Further details: dose 3 mg/kg.
The test system of data set [18] is Rattus norvegicus. Briefly: Receptor occupancy at GABAA receptor in rat at 30 mg/kg, po. The class given is functional.
The target in data set [19] is T1, GABA-A receptor; alpha-2/beta-3/gamma-2 (Homo sapiens). The data set can be described thus: Efficacy at human recombinant GABAA alpha-2-beta-3-gamma-2 receptor expressed in L(tk-) cells by two electrode voltage clamp method relative to GABA. It counts as cell-based. The method, boiled down: as §1

Activity calls are given as the source filed them. The calls are words filed in the database; no cut-off is given here.

As for `CN1C(=O)CN=C(c2ccccc2)c2cc(Cl)ccc21`, the Efficacy in [1] stood at 115%.

As for `Cn1ncnc1COc1nn2c(-c3ccccc3)nnc2cc1C(C)(C)C`, the results for the Efficacy in [2] and in data set [3] were 0% and 34%, respectively. In addition, the results for the Ki in [4] and in [5] were 140 pM and 360 pM, respectively.

In the case of `c1ccc(-c2cc3nnc(-c4ccccc4)n3nc2OCc2ccccn2)cc1`, the Ki stood at 2900 pM in data set [6], 1800 pM in data set [4] and 1100 pM in data set [5]. The Efficacy was 80% in [7] and 77% in data set [8].

`Cn1ncnc1COc1nn2c(-c3ccccc3)nnc2cc1-c1ccccc1`: the results for the Ki in data set [6], in data set [4] and in data set [5] were 2600 pM, 1200 pM and 780 pM, respectively. In addition, the results for the Efficacy in data set [7] and in data set [8] were 94% and 115%, respectively.

For the molecule `CCn1ncnc1COc1nn2c(-c3ccccc3F)nnc2cc1C(C)(C)C` [MK-0777], the Activity was determined as 88% in the data set on Rattus norvegicus [9], 70% in the data set on Rattus norvegicus [10] and 99% in the data set with Rattus norvegicus [18]. Besides, the bioavailability in data set [11] was found to be 35%; in data set [15], 53%. For the same molecule, the result in the data set on Rattus norvegicus [12] and in the data set on Rattus norvegicus [17] was Active. For the same molecule, the half-life in data set [13] is 1.4 h; in data set [16], 1.5 h. For the same molecule, the outcome with Rattus norvegicus [14] was inactive. The Ki in data set [6] amounted to 310 pM; in data set [4], 200 pM; in data set [5], 270 pM. In addition, the ED50 in the data set on Mus musculus is 0.42 mg/kg.

For `Cn1ncnc1COc1nn2c(-c3ccccc3)nnc2cc1C1CCC1`, the Efficacy in data set [19] stood at 41%; in [2] it was 27%; in data set [3], 72%. In addition, the Ki in [6] worked out at 250 pM; in data set [4] it was 170 pM; in data set [5] it was 230 pM.

As to `c1ccc(-c2nnc3c4c(c(OCc5ccccn5)nn23)C2CCC4CC2)cc1`, the values for the Efficacy in [1], in data set [7] and in [8] were 23%, 51% and 38%, respectively. In addition, in data set [4], the Ki stood at 12000 pM.

Regarding `Cn1ncnc1COc1nn2c(-c3ccccc3)nnc2cc1C1CCCC1`, the Efficacy in [2] is 47%; in data set [3], 63%. Besides, the Ki in data set [6] stood at 730 pM; in [4], 340 pM; in data set [5] it was 380 pM.

Take `Cn1ncnc1COc1nn2c(-c3ccccc3)nnc2cc1C1CCCCC1`: the Ki amounted to 14000 pM in data set [6], 4800 pM in data set [4] and 6200 pM in data set [5]. The Efficacy was determined as 65% in data set [7] and 109% in data set [8].

As to `Cc1ccc(-c2nc3ccc(C)cn3c2CC(=O)N(C)C)cc1`, the Efficacy in data set [1] is 123%; in data set [7], 160%.
